Key:
[1] = target: Human immunodeficiency virus type 1 reverse transcriptase (Human immunodeficiency virus 1) (UniProt Q72547); test: Inhibitory activity against HIV-1 replication in MT-4 cells; format: functional, cell-based; details: MT4
Method in brief: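 HTLV-IIIB strain of HIV in MT-4 cells, run in parallel with cytotoxicity on uninfected MT-4 cells. The read-out is protection of infected cells from virus-induced cytopathic effect. ED50 is the dose giving 50% protection.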

[2] = target: Human immunodeficiency virus type 1 reverse transcriptase (Human immunodeficiency virus 1) (UniProt Q72547); test: Selectivity index is the […] values against inhibition of HIV-1 in MT-4 cells; format: functional, cell-based; details: MT4
Method in brief: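 Selectivity index is CD50 (50% viability reduction of uninfected MT-4 cells) divided by ED50 (50% protection of HIV-infected MT-4 cells against cytopathic effect). Both come from parallel assays.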

MT4 = test: Cytotoxic dose in MT-4 cells; format: functional; details: Homo sapiens, read-out: CD50 (the source's name)

SMILES	ED50 [1] [µM]	SI [2]	CC50 (MT4) [µM]
O=c1[nH]c(=O)n([C@H]2C[C@H](F)[C@@H](CO)O2)cc1F	> 20	< 2	40
O=c1[nH]c(=O)n([C@H]2C[C@H](F)[C@@H](CO)O2)cc1I	0.16	13.6	2.17
Cc1cn([C@@H]2O[C@H](CO)C[C@H]2F)c(=O)[nH]c1=O	53	> 9.4	> 500
[N-]=[N+]=N[C@H]1C[C@H](n2cnc3c(N)ncnc32)O[C@@H]1CO	5		
Cc1cn([C@@H]2O[C@H](CO)C[C@@H]2F)c(=O)[nH]c1=O	> 500		> 500
[N-]=[N+]=N[C@H]1C[C@H](n2c(Br)nc3c(N)ncnc32)O[C@@H]1CO	> 500	< 1	409
Nc1ncnc2c1nc(Br)n2[C@H]1CC[C@@H](CO)O1	484	1	500
O=c1ccn([C@H]2C[C@H](F)[C@@H](CO)O2)c(=O)[nH]1	0.04	400	16
Cc1cn([C@H]2C[C@H](F)[C@@H](CO)O2)c(=O)nc1N	1.7	4.5	7.7
O=c1[nH]c(=O)n([C@H]2C[C@H](F)[C@@H](CO)O2)cc1Cl [RALURIDINE]	0.38	1410	535
Cc1cn([C@H]2C=C(F)[C@@H](CO)O2)c(=O)[nH]c1=O	11	22	240
OC[C@H]1O[C@@H](n2cnc3c(O)ncnc32)C[C@@H]1F	484	1	500
[N-]=[N+]=N[C@H]1C[C@H](n2cnc3c(O)ncnc32)O[C@@H]1CO	> 8	< 2	15
Nc1ccn([C@@H]2O[C@H](CO)C[C@@H]2F)c(=O)n1	9.8	12	117
COc1ccn([C@H]2C[C@H](F)[C@@H](CO)O2)c(=O)n1	46	7.6	348
Cc1cn([C@H]2C[C@H](F)[C@@H](CO)O2)c(=O)[nH]c1=O [ALOVUDINE]	0.001	197	0.197
Cc1cn([C@H]2C[C@H](N=[N+]=[N-])[C@@H](CO)O2)c(=O)[nH]c1=O [ZIDOVUDINE]	0.003	1600	4.8
O=c1[nH]c(=O)n([C@H]2C[C@H](F)[C@@H](CO)O2)cc1Br	0.41	59	24
Cc1cn([C@@H]2O[C@H](CO)C[C@H]2F)c(=O)nc1N	> 500		> 500
Nc1ncnc2c1ncn2[C@H]1C[C@H](F)[C@@H](CO)O1	50	11.1	557
Nc1ncnc2c1ncn2[C@H]1CC[C@@H](CO)O1	6.4	139	890

— ChEMBL document CHEMBL1124548 (1989)
